Test results taken from publication PMC11329366 (Clinical and Translational Science, 2024).

Tests used:
[1] = tested on: urinary log10 (10 × Na+/K+) ratio; assay: Phase I pharmacodynamics: urine sodium and urinary log10; format: in vivo, human
Method in brief: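 Urine was collected in intervals, and the amounts of sodium and potassium excreted per interval were measured. The urinary log10(10 × Na⁺/K⁺) ratio was calculated per interval after single doses and through 7 days of once-daily 40–360 mg dosing plus washout.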

[2] = Phase I first-in-human study: plasma and urine pharmacokinetics; format: in vivo
Method in brief: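 Healthy participants received an oral capsule. SAD: 5–800 mg fasted. MAD: 40, 120 or 360 mg once daily Days 1–7, fed. Females, or males ≥65 y, got a single 100 mg fasted dose, referenced to part 1. Plasma (all parts) and urine (MAD) were analysed non-compartmentally, BLQ=0, linear trapezoidal AUC. Dose proportionality used a power model (slope 95% CI); sex/age used geometric mean ratios (90% CI); fed-vs-fasted was compared informally.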

[3] = Phase I first-in-human study: safety and tolerability; format: in vivo
Method in brief: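 Randomized, double-blind, placebo-controlled. SAD cohorts had 6 active/2 placebo, with two sentinels dosed ≥24 h before the rest. MAD cohorts had 9 active/3 placebo, dosed daily Days 1–7. Safety data were reviewed before each next cohort. Monitoring covered TEAEs, treatment-related TEAEs, vital signs, 12-lead ECGs, clinical laboratory tests and physical examinations.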

[4] = tested on: plasma 11-deoxycortisol; assay: Phase I pharmacodynamics: plasma 11-deoxycortisol; format: in vivo, human; details: MAD, non-ACTH challenge conditions
[5] = tested on: plasma renin activity; assay: Phase I pharmacodynamics: plasma renin activity; format: in vivo, human; details: MAD 40 to 360 mg once daily
[6] = tested on: serum cortisol; assay: Phase I pharmacodynamics: serum cortisol, incl. ACTH challenge; format: in vivo, human
Method in brief: (§1)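 Plasma aldosterone and serum cortisol were followed after single fasted doses and after daily fed dosing. PAC AUC0–24 and cortisol AUC0–72 were derived non-compartmentally. Log AUC was modelled by dose group (pooled placebo), with Day ‑1 log AUC0–24 as covariate. Log change from time-matched Day ‑1 values over 0–24 h used a linear mixed model with unstructured covariance.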

[7] = tested on: serum 11-DOC; assay: Phase I pharmacodynamics: serum 11-DOC; format: in vivo, human; details: MAD 40 to 360 mg once daily
[8] = target: T1, human CYP11B2 (hCYP11B2) (Homo sapiens, UniProt P19099); assay: Assay of hCYP11B2 inhibition; format: biochemical; details: from inhibition constants
T1 sequence (P19099 25-503): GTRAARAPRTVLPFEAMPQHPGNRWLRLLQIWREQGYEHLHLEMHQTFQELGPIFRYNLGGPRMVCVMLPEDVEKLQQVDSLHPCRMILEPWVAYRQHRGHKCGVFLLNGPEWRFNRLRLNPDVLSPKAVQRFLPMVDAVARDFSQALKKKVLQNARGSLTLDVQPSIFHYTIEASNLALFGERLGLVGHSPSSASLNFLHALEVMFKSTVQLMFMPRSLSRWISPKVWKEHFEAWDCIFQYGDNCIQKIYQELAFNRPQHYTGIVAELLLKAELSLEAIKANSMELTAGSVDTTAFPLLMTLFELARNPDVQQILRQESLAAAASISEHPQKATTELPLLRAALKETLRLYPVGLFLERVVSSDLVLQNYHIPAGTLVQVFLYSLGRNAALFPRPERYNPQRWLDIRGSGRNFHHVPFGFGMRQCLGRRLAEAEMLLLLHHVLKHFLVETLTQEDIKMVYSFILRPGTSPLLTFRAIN
Method in brief: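 Enzyme source: mitochondrial fraction of V79 cells stably expressing human CYP11B2 or human CYP11B1. Substrates were 11-DOC (converted to aldosterone, CYP11B2) and 11-deoxycortisol (converted to cortisol, CYP11B1). Inhibition constants came from product-generation rates with the free base. A dual CYP11B1/CYP11B2 reference inhibitor served as positive control.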

[9] = tested on: serum potassium; assay: Phase I: serum potassium; format: in vivo, human
Method in brief: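 Serum potassium was tracked during 7 days of once-daily 40, 120 or 360 mg dosing (fed) and the following washout. The stopping criterion was 6.0 mmol/L potassium.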

[10] = tested on: plasma aldosterone; assay: Phase I pharmacodynamics: plasma aldosterone concentration; format: in vivo, human
Method in brief: as §1

[11] = MAD Day 6, all multiple-dose levels

CC(=O)N[C@H]1CC[C@H](NC(=O)CN2CCN(c3nncc(-c4ccc(C)cc4)n3)CC2)CC1 [lorundrostat, Lorundrostat]
urine sodium and urinary log10 (10 × Na+/K+) ratio ([1]; MAD Day 1, all dose levels): initially increased
urine sodium and urinary log10 (10 × Na+/K+) ratio ([1]; MAD Day 7, end of the dosing period): returned to baseline levels
urinary log10 (10 × Na+/K+) ratio ([1]; MAD, Day 7 to Day 9 (after last dose)): clear reductions
urine sodium and urinary log10 (10 × Na+/K+) ratio ([1]; SAD, all dose levels): increased
estimate of the slope for AUC0–24 versus dose (power model) ([2]; MAD Day 7, 95% CI, 1.060–1.234): 1.147
steady state achieved by ([2]; MAD once-daily dosing): ~5 days
estimate of the slope (95% CI) for C max versus dose (power model) ([2]; SAD 5–800 mg): 1.104 (1.043–1.164)
interindividual variability of exposure parameters (C max and AUC0–∞) ([2]; SAD 5–800 mg): < 20%
effect of fed state on the PK profile ([2]; first cohort of part 2 (fed) vs part 1 (fasted), exploratory): did not appear to be affected
half-life ([2]; human, plasma, oral, 5 mg, t 1/2, SAD 5 mg single dose, fasted, mean (SD)): 8.3 h
half-life ([2]; human, plasma, oral, 10 mg, t 1/2, SAD 10 mg single dose, fasted, mean (SD)): 7.9 h
half-life ([2]; human, plasma, oral, 40 mg, t 1/2, MAD 40 mg once daily, fed, Day 1, mean (SD)): 5.3 h
half-life ([2]; human, plasma, oral, 50 mg, t 1/2, SAD 50 mg single dose, fasted, mean (SD)): 9.1 h
half-life ([2]; human, plasma, oral, 120 mg, t 1/2, MAD 120 mg once daily, fed, Day 1, mean (SD)): 4.4 h
half-life ([2]; human, plasma, oral, 200 mg, t 1/2, SAD 200 mg single dose, fasted, mean (SD)): 9.9 h
Tmax ([2]; human, plasma, oral, 360 mg, T max, MAD 360 mg once daily, fed, Day 1, median (minimum, maximum)): 3 h
half-life ([2]; human, plasma, oral, 360 mg, t 1/2, MAD 360 mg once daily, fed, Day 1, mean (SD)): 4.4 h
half-life ([2]; human, plasma, oral, 360 mg, t 1/2, MAD 360 mg once daily, fed, Day 7, mean (SD)): 9.2 h
half-life ([2]; human, plasma, oral, 400 mg, t 1/2, SAD 400 mg single dose, fasted, mean (SD)): 9.7 h
half-life ([2]; human, plasma, oral, 800 mg, t 1/2, SAD 800 mg single dose, fasted, mean (SD)): 10.5 h
half-life ([2]; human, plasma, oral, mean t 1/2, MAD Day 7, range over dose groups): 9.1 to 11.9 h
half-life ([2]; human, plasma, oral, t 1/2, single- and multiple-dose administration): 10 to 12 h
difference in exposure between females and males ([2]; single 100 mg dose, part 3 vs part 1): no statistically significant difference
difference in exposure between older adult and younger adult participants ([2]; single 100 mg dose, part 4 vs part 1): no statistically significant difference
incidence of dizziness (of mild intensity) ([3]; across all cohorts, nine lorundrostat-treated participants, placebo one (3.4%)): 10.3%
overall incidence of TEAEs ([3]; all lorundrostat-treated participants (41/87), placebo 18/29 [62%]): 47%
findings in clinical laboratory, vital signs, ECGs, or physical examination ([3]; all parts): no clinically significant findings
serious TEAEs ([3]; all parts): no serious TEAEs
tolerability ([3]; all parts, single up to 800 mg, once daily up to 360 mg for 7 days): well tolerated
change from baseline of plasma 11-deoxycortisol concentrations [4]: no relevant changes from baseline
plasma renin activity compared with placebo [5]: increased
ACTH-stimulated cortisol response [6, 11]: no effect
change from baseline of serum cortisol concentrations ([6]; MAD, non-ACTH challenge conditions): no relevant changes from baseline
effect on cortisol (AUC0–72) ([6]; single doses 10 to 800 mg): without effecting cortisol
serum 11-DOC compared with placebo [7]: increased
selectivity for CYP11B2 over CYP11B1 [8]: 374 fold
maximum mean increase of serum potassium ([9]; MAD 40 mg, Day 8): 0.44 mmol/L
maximum mean increase of serum potassium ([9]; MAD 120 mg, Day 7): 0.6 mmol/L
subjects reaching the stopping criterion for potassium of 6.0 mmol/L ([9]; MAD part 2): None
ACTH-stimulated aldosterone response compared with placebo [10, 11]: completely blunted
maximum decrease of PAC compared with placebo ([10]; SAD, at 4 h and 8 h post-dose): ~ 80%
time for plasma aldosterone to return to baseline ([10]; multiple once-daily 120-mg doses): ≤ 16 h
reduction of PAC (AUC0–24) ([10]; single 400- to 800-mg doses): up to 70%
time for PAC to return to values near baseline ([10]; single doses 5–50 mg, post-dose): ≤ 24 h
duration of the reduction of PAC ([10]; single doses 100–800 mg): sustained until 24 h post‐dose
